Measured values published in ChEMBL document CHEMBL1127293, “Mobilization of iron by chiral and achiral anionic 3-hydroxypyrid-4-ones” (1994).

How the values were obtained:
Rattus norvegicus [1] = assay: Biliary excretion of iron was measured after giving intravenous dose of 0.2 mmol/kg during treatment period in rat; format: functional
In short: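 Female Sprague-Dawley rats, previously untreated, served as their own controls. Biliary iron collected 0.5 h for control, then 2 h after tail-vein injection (warm-water tail passage beforehand) under anesthesia; animals recovered between periods and were kept in metabolic cages with free tap water. Iron measured by atomic absorption at 248.3 nm; rate as μg Fe/h.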

Rattus norvegicus [2] = assay: Urinary iron excretion was measured after giving oral dose of 1 mmol/kg during treatment period in rat; format: functional, Urine
In short: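 Female Sprague-Dawley rats as own controls; under ether anesthesia at about 6 p.m., gavage of 1 mL Millipore water (control period) or chelator solution, 1 mL per 200 g rat. Urine collected 15 h overnight in metabolic cages separating feces, tap water ad libitum. Iron by atomic absorption at 248.3 nm; significance p ≤ 0.05.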

Work on `Cc1c(O)c(=O)ccn1[C@@H](C)C(=O)O` yielded a Treatment period (Rattus norvegicus [1]) of 6240 and a Treatment period (Rattus norvegicus [2]) of 3840.
With `CSCCC(C(=O)O)n1ccc(=O)c(O)c1C` (stereo not given) the biliary iron excretion (Rattus norvegicus [1]) was 12700 µg/h and the urinary iron excretion (Rattus norvegicus [2]) was 1740 µg/15 h.
In the case of `Cc1c(O)c(=O)ccn1C(CO)C(=O)O` (stereo not given), the biliary iron excretion (Rattus norvegicus [1]) is reported as 4180 µg/h and the urinary iron excretion (Rattus norvegicus [2]) is reported as 1790 µg/15 h.
For `Cc1c(O)c(=O)ccn1C(Cc1ccccc1)C(=O)O` (stereo not given), the biliary iron excretion (Rattus norvegicus [1]) was 8300 µg/h and the urinary iron excretion (Rattus norvegicus [2]) was 1280 µg/15 h.
Work on `Cc1c(O)c(=O)ccn1C(CC(C)C)C(=O)O` (stereo not given) yielded a biliary iron excretion (Rattus norvegicus [1]) of 11600 µg/h and a urinary iron excretion (Rattus norvegicus [2]) of 8550 µg/15 h.
Compound `Cc1c(O)c(=O)ccn1C` [DEFERIPRONE] has a biliary iron excretion (Rattus norvegicus [1]) of 4810 µg/h and a urinary iron excretion (Rattus norvegicus [2]) of 17300 µg/15 h.
`Cc1c(O)c(=O)ccn1Cc1ccc(C(=O)O)cc1` was tested, and the biliary iron excretion (Rattus norvegicus [1]) was 13700 µg/h and the urinary iron excretion (Rattus norvegicus [2]) was 1550 µg/15 h.
With `Cc1c(O)c(=O)ccn1-c1ccc(C(=O)O)cc1` the biliary iron excretion (Rattus norvegicus [1]) was 9390 µg/h and the urinary iron excretion (Rattus norvegicus [2]) was 1110 µg/15 h.
`Cc1c(O)c(=O)ccn1[C@H](C)C(=O)O` was tested, and the Treatment period (Rattus norvegicus [1]) was 4580 and the Treatment period (Rattus norvegicus [2]) was 4010.
In the case of `Cc1c(O)c(=O)ccn1C(CCC(=O)O)C(=O)O` (stereo not given), the biliary iron excretion (Rattus norvegicus [1]) is reported as 1150 µg/h and the urinary iron excretion (Rattus norvegicus [2]) is reported as 170 µg/15 h.
